From ChEMBL document CHEMBL1138747, “Synthesis and structure--activity relationship in a class of indolebutylpiperazines as dual 5-HT(1A) receptor agonists and serotonin reuptake inhibitors” (J Med Chem, 2004)

How the values were obtained:
[1] = target: 5-hydroxytryptamine receptor 1D (Rattus norvegicus, UniProt P28565); assay: Inhibition of rat hydroxytryptamine 1D receptor
[2] = target: 5-hydroxytryptamine receptor 4 (Rattus norvegicus, UniProt Q62758); assay: Inhibition of rat hydroxytryptamine 4 receptor
[3] = target: 5-hydroxytryptamine receptor 7 (Rattus norvegicus, UniProt P32305); assay: Inhibition of rat hydroxytryptamine 7 receptor
[4] = target: 5-hydroxytryptamine receptor 6 (Rattus norvegicus, UniProt P31388); assay: Inhibition of rat hydroxytryptamine 6 receptor
[5] = Inhibition of histamine H1 receptor
[6] = target: T1, Adrenergic receptor alpha-1 (Homo sapiens, UniProt P35348+P25100+P35368); assay: Inhibition of alpha-1-adrenergic receptor; assay type: protein assay
T1 sequence (P35348 whole entry): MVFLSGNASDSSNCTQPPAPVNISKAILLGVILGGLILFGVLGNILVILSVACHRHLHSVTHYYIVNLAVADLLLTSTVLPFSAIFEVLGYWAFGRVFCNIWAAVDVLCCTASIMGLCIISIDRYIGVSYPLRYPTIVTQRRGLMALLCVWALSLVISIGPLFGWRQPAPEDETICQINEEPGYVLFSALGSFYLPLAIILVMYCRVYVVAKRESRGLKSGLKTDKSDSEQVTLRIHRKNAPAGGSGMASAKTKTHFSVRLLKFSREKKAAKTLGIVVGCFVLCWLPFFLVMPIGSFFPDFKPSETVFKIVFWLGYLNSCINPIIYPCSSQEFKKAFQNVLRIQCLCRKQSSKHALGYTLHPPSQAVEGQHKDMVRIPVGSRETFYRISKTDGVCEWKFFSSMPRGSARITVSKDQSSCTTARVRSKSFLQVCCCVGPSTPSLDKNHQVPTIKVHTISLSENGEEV
T1 sequence (P25100 whole entry): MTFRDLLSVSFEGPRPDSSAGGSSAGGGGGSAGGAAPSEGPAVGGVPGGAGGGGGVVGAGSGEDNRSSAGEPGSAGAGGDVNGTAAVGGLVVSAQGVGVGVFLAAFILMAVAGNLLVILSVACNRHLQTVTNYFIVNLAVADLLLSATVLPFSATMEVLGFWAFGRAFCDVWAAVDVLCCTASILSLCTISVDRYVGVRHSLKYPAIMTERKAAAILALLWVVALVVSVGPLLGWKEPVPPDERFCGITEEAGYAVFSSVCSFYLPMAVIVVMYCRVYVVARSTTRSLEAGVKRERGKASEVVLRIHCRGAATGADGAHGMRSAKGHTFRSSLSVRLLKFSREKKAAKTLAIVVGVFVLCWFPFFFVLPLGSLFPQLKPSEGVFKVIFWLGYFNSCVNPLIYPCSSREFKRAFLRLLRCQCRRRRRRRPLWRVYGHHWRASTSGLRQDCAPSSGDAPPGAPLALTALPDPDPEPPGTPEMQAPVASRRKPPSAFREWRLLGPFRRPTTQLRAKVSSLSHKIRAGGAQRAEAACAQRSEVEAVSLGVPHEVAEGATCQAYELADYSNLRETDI
T1 sequence (P35368 whole entry): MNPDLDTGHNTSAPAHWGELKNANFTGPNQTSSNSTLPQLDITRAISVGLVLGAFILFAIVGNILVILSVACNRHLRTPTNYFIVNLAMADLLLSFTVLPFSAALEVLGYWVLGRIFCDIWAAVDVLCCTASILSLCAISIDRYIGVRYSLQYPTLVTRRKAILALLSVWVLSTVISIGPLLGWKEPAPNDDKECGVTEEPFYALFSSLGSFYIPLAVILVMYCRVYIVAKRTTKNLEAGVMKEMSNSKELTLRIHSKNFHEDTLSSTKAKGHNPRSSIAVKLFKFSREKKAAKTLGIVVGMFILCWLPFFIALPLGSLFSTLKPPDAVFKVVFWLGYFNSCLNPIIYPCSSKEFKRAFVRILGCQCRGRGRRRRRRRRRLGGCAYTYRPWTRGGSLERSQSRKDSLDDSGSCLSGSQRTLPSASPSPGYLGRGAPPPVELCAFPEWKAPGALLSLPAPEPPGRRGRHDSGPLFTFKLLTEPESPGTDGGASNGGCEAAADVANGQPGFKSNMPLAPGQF

D(3) dopamine receptor = D(3) dopamine receptor (Rattus norvegicus, UniProt P19020); assay: Inhibition of rat dopamine D3 receptor
[7] = target: 5-hydroxytryptamine receptor 1B (Rattus norvegicus, UniProt P28564); assay: Inhibition of rat hydroxytryptamine 1B receptor
[8] = Inhibition of kappa opioid receptor
Rattus norvegicus = assay: Dose required to inhibit ultrasonic vocalisation on peroral administered; assay type: functional; details: po, read-out: ID50 (the source's name)
Method in brief: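 Rat ultrasonic vocalization test. In a priming session, up to 10 grid-floor shocks were given (1.8 mA, 0.3 s, 20 s apart). Rats not vocalizing on three consecutive trials were excluded. Next day, rats were tested 2 h after dosing: five shocks, then vocalization duration recorded over 3 min. ID50 (dose for half-maximal inhibition) came from dose–response curves.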

[9] = target: T2, 5-hydroxytryptamine receptor 2C (Rattus norvegicus, UniProt P08909); assay: Inhibition of rat hydroxytryptamine 2C receptor
T2 sequence (P08909 whole entry): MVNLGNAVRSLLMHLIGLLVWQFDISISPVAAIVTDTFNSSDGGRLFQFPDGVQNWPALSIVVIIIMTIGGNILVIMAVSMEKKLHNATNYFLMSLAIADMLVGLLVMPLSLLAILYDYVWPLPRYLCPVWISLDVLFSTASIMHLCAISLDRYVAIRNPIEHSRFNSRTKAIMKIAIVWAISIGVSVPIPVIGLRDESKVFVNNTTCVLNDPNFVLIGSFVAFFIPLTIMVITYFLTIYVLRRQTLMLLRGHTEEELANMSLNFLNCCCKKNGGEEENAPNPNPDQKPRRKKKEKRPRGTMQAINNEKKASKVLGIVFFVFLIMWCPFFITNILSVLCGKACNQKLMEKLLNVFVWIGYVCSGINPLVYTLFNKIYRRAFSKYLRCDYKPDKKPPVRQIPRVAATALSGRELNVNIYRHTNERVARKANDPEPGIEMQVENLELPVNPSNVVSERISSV

Chain of 5-hydroxytryptamine receptor 4 (Q62758 whole entry): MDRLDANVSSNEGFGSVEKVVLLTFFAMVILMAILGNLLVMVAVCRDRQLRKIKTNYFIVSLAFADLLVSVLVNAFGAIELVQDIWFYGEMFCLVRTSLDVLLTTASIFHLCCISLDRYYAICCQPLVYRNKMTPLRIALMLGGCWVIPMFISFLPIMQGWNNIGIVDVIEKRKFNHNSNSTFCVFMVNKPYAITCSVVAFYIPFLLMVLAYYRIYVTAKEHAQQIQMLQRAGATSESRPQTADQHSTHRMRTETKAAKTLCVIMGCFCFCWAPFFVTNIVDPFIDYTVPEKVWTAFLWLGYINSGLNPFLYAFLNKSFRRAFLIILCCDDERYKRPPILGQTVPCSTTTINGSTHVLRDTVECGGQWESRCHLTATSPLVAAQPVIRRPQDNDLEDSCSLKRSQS
Chain of 5-hydroxytryptamine receptor 6 (P31388 whole entry): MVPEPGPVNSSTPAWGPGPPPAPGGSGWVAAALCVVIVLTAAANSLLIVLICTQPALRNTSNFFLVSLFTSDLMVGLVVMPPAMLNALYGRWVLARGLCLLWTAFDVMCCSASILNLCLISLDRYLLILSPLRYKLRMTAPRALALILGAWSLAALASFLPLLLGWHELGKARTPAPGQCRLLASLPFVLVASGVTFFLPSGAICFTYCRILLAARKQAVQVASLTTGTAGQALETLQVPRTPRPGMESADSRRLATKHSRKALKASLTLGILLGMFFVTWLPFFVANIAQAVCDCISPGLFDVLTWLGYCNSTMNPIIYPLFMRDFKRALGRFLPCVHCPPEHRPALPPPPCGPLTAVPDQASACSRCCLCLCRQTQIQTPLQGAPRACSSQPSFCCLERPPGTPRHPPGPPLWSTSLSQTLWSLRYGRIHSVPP
Chain of 5-hydroxytryptamine receptor 7 (P32305 whole entry): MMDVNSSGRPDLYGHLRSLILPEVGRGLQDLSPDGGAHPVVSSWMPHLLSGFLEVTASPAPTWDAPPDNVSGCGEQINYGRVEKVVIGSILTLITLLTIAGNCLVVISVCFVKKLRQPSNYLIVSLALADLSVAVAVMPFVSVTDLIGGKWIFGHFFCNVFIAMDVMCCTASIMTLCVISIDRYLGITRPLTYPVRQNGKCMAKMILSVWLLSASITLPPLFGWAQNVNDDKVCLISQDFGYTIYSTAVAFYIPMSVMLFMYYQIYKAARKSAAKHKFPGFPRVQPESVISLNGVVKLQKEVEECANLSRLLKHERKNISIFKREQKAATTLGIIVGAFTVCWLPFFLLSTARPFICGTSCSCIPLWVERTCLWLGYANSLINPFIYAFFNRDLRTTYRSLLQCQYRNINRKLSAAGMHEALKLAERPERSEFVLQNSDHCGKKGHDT
Chain of D(3) dopamine receptor (P19020 whole entry): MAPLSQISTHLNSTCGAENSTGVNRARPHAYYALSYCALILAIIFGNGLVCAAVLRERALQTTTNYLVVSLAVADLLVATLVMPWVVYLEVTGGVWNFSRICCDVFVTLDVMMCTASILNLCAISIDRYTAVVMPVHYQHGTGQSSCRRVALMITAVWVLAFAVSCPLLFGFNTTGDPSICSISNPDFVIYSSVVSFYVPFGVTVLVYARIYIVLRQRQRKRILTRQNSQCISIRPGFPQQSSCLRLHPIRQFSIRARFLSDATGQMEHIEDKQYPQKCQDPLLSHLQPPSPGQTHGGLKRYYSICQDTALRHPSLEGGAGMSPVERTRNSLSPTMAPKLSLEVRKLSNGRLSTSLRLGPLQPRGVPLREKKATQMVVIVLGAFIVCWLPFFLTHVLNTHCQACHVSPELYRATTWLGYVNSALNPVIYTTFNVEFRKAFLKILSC
Chain of 5-hydroxytryptamine receptor 1B (P28564 whole entry): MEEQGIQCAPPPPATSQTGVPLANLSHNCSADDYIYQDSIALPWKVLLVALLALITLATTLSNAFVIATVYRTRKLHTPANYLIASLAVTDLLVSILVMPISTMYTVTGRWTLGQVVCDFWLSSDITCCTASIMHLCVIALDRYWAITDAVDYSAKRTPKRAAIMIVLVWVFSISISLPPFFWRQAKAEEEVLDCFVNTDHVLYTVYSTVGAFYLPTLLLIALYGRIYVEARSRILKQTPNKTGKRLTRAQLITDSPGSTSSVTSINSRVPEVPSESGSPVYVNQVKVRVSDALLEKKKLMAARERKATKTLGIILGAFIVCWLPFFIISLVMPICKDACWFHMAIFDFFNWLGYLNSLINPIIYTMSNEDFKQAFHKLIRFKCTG
Chain of 5-hydroxytryptamine receptor 1D (P28565 whole entry): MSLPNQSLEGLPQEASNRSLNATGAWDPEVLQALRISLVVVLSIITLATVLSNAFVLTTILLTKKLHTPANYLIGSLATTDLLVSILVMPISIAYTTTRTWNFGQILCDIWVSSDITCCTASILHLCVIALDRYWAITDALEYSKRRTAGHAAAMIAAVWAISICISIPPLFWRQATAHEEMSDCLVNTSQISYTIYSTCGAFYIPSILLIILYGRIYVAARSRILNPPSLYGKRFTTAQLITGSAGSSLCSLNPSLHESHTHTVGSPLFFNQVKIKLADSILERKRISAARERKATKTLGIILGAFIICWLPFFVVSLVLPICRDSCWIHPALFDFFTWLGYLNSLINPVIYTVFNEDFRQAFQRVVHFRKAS

IC50 [1]: 4000 nM
IC50 [2]: 252 nM
IC50 [3]: 3900 nM
IC50 [4]: 3000 nM
IC50 [5]: 317 nM
IC50 [6]: 1980 nM
IC50 (D(3) dopamine receptor): 71 nM
IC50 [7]: 5000 nM
IC50 [8]: > 1000 nM
IC50 [9]: 2000 nM
SMILES: N#Cc1ccc2[nH]cc(CCCCN3CCN(c4ccc5oc(C(N)=O)cc5c4)CC3)c2c1 [VILAZODONE]
ED50 (Rattus norvegicus): 13 mg/kg
